This is an account of results in ChEMBL document CHEMBL4346709, “Design and Optimization Leading to an Orally Active TTK Protein Kinase Inhibitor with Robust Single Agent Efficacy” (J Med Chem, 2019).

The test system of series [1] is CAL-51. In words: Antiproliferative activity against human CAL51 cells assessed as reduction in cell viability after 3 days by CellTiter-Glo reagent-based luminescent assay. Type of series: functional. As to conditions: CAL-51, 72 h. (In general: In ATP-based viability assays light output follows the ATP content of the culture.)
Series [2] concerns the target Mitogen-activated protein kinase 9 (Homo sapiens, UniProt P45984). The series can be described thus: Inhibition of recombinant human full length His-tagged JNK2 expressed in baculovirus expression system at 3 uM by Z'-LYTE assay relative to control. An outline of the steps: (§1)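 Kinase selectivity panel: single-point assessment at 3 µM, n=1.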
Series [3] deals with CAL-51. The series can be described thus: Induction of apoptosis in human CAL51 cells xenografted in CB17 SCID mouse assessed as activation of cleaved caspase-3 at 10 mg/kg, po measured after 1 to 48 hrs by MSD electrochemiluminescent immunoassay relative to control. Type of series: functional. An outline of the steps:
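CB17 SCID mice bearing CAL-51 tumours of 300-500 mm3 given compound orally. At preset time points the mice were euthanised and the tumours dissected and snap-frozen in liquid nitrogen. pHH3 Ser10 or cleaved caspase measured by MSD electrochemiluminescent immunoassay kit. Data are mean ± SEM.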
(In general: In xenograft studies the graft and the host belong to different species.)

The target of series [4] is T1, Testis-specific serine/threonine-protein kinase 1 (Homo sapiens) (UniProt Q9BXA7).
T1 sequence (whole entry): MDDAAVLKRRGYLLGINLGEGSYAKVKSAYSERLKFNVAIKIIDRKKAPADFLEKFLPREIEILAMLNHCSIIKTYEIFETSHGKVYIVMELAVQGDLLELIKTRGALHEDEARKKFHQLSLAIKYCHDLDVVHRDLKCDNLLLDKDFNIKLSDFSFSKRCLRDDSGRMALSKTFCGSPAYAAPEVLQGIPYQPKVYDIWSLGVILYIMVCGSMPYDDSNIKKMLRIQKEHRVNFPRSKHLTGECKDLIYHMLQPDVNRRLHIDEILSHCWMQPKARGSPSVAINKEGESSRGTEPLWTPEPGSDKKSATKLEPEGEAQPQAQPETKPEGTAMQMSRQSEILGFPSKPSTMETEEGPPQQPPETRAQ
The series can be described thus: Inhibition of recombinant human full length His-tagged TSSK1 expressed in baculovirus expression system at 3 uM by Z'-LYTE assay relative to control. The procedure, abridged:
as §1

Series [5] has as its target Leucine-rich repeat serine/threonine-protein kinase 2 (Homo sapiens, UniProt Q5S007). The series can be described thus: Inhibition of recombinant human GST-tagged LRRK2 catalytic domain (970 to 2527 residues) expressed in baculovirus expression system using LRRKtide as substrate measured after 1 hr by Alexa fluor-647 ADP tracer-based ADAPTA assay.
The species entered for the next series is Homo sapiens. In words: Selectivity ratio of IC50 for inhibition of recombinant human GST-tagged LRRK2 G2019S mutant catalytic domain (970 to 2527 residues) expressed in baculovirus expression system to IC50 for inhibition of Kinase Tracer 236 binding to recombinant human full-length GST-tagged TTk expressed in baculovirus expression system.
The target in series [6] is T2, Dual specificity tyrosine-phosphorylation-regulated kinase 3 (Homo sapiens) (UniProt O43781).
T2 sequence (whole entry): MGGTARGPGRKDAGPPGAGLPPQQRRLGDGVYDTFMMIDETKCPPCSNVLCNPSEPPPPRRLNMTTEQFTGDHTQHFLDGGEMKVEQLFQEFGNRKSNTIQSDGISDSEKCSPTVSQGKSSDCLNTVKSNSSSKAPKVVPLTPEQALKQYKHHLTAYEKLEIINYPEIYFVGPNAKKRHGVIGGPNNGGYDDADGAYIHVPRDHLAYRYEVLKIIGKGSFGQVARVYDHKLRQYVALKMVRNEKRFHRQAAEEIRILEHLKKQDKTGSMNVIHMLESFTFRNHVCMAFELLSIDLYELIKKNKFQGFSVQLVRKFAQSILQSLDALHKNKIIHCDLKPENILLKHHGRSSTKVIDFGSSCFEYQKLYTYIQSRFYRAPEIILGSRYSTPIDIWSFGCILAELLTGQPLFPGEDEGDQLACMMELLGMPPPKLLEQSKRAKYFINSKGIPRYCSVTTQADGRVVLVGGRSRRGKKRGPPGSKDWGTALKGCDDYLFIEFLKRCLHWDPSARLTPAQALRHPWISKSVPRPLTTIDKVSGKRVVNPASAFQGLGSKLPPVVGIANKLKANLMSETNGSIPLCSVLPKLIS
The series can be described thus: Inhibition of recombinant human full length GST-tagged DYRK3 expressed in baculovirus expression system at 3 uM by Z'-LYTE assay relative to control. The procedure, abridged:
as §1

In series [7] the test system is CAL-51. In words: Antitumor activity against human CAL51 cells xenografted in po dosed CB17 SCID mouse assessed as tumor growth inhibition administered every seven days for 16 days and measured twice per week up to 31 days by caliper method. In kind it is functional, organism-based. The procedure, abridged:
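Female CB17 SCID mice, 6-8 weeks old, inoculated subcutaneously with 2×10^6 CAL-51 cells. Oral dosing once weekly (QW) at 30-120 mg/kg, or 30 mg/kg BID QW, for 16 days, against vehicle control. Tumour long and short axes measured twice weekly by digital caliper; volume = width² × length/2. Values are TGI; data are mean ± SEM.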

The target of a further series is LRRK2 G2019S mutant (Homo sapiens, UniProt Q5S007, G2019S). The series can be described thus: Inhibition of recombinant human GST-tagged LRRK2 G2019S mutant catalytic domain (970 to 2527 residues) expressed in baculovirus expression system at 3 uM using LRRKtide as substrate measured after 1 hr by Alexa-fluor-647 ADP tracer-based ADAPTA assay relative to control. As to conditions: probe LRRKtide. The procedure, abridged:
as §1

In series [8] the target is Mitogen-activated protein kinase 8 (Homo sapiens, UniProt P45983). In words: Inhibition of recombinant human full length His-tagged JNK1 expressed in baculovirus expression system at 3 uM by Z'-LYTE assay relative to control. An outline of the steps: as §1
Series [9] can be described thus: AUC in rat at 10 mg/kg, po. Type of series: ADME, organism-based. The settings on record: in vivo. The procedure, abridged: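 Rat oral PK at 10 mg/kg. Compound is given as a solution in CMCT (0.5% CMC/0.25% tween-80) or formulated in 5% TPGS, 10% captisol, 50 mM citrate buffer. Cmax and AUC are recorded.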
Series [10] in a line: AUC in CB17 SCID mouse at 30 mg/kg, po. Type of series: ADME, organism-based. The settings on record: in vivo. An outline of the steps:
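Oral PK in SCID mice at 30 mg/kg. Compound is formulated either in CMCT (0.5% CMC/0.25% tween-80) or in 5% TPGS, 10% captisol, 50 mM citrate buffer, depending on compound. Cmax and AUC are measured.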

A short description of series [11]: Oral bioavailability in CB17 SCID mouse at 30 mg/kg. Type of series: ADME, organism-based. As to conditions: in vivo.
The target of series [12] is Leukocyte tyrosine kinase receptor (Homo sapiens, UniProt P29376). The series can be described thus: Inhibition of recombinant human GST-tagged LTK cytoplasmic domain (450 to 864 residues) expressed in baculovirus expression system by Z'-LYTE assay.

The structures appear in SMILES notation. Some results are limits rather than exact numbers.

Sequence of LRRK2 G2019S mutant (Q5S007 whole entry G2019S, the tested form may be a part): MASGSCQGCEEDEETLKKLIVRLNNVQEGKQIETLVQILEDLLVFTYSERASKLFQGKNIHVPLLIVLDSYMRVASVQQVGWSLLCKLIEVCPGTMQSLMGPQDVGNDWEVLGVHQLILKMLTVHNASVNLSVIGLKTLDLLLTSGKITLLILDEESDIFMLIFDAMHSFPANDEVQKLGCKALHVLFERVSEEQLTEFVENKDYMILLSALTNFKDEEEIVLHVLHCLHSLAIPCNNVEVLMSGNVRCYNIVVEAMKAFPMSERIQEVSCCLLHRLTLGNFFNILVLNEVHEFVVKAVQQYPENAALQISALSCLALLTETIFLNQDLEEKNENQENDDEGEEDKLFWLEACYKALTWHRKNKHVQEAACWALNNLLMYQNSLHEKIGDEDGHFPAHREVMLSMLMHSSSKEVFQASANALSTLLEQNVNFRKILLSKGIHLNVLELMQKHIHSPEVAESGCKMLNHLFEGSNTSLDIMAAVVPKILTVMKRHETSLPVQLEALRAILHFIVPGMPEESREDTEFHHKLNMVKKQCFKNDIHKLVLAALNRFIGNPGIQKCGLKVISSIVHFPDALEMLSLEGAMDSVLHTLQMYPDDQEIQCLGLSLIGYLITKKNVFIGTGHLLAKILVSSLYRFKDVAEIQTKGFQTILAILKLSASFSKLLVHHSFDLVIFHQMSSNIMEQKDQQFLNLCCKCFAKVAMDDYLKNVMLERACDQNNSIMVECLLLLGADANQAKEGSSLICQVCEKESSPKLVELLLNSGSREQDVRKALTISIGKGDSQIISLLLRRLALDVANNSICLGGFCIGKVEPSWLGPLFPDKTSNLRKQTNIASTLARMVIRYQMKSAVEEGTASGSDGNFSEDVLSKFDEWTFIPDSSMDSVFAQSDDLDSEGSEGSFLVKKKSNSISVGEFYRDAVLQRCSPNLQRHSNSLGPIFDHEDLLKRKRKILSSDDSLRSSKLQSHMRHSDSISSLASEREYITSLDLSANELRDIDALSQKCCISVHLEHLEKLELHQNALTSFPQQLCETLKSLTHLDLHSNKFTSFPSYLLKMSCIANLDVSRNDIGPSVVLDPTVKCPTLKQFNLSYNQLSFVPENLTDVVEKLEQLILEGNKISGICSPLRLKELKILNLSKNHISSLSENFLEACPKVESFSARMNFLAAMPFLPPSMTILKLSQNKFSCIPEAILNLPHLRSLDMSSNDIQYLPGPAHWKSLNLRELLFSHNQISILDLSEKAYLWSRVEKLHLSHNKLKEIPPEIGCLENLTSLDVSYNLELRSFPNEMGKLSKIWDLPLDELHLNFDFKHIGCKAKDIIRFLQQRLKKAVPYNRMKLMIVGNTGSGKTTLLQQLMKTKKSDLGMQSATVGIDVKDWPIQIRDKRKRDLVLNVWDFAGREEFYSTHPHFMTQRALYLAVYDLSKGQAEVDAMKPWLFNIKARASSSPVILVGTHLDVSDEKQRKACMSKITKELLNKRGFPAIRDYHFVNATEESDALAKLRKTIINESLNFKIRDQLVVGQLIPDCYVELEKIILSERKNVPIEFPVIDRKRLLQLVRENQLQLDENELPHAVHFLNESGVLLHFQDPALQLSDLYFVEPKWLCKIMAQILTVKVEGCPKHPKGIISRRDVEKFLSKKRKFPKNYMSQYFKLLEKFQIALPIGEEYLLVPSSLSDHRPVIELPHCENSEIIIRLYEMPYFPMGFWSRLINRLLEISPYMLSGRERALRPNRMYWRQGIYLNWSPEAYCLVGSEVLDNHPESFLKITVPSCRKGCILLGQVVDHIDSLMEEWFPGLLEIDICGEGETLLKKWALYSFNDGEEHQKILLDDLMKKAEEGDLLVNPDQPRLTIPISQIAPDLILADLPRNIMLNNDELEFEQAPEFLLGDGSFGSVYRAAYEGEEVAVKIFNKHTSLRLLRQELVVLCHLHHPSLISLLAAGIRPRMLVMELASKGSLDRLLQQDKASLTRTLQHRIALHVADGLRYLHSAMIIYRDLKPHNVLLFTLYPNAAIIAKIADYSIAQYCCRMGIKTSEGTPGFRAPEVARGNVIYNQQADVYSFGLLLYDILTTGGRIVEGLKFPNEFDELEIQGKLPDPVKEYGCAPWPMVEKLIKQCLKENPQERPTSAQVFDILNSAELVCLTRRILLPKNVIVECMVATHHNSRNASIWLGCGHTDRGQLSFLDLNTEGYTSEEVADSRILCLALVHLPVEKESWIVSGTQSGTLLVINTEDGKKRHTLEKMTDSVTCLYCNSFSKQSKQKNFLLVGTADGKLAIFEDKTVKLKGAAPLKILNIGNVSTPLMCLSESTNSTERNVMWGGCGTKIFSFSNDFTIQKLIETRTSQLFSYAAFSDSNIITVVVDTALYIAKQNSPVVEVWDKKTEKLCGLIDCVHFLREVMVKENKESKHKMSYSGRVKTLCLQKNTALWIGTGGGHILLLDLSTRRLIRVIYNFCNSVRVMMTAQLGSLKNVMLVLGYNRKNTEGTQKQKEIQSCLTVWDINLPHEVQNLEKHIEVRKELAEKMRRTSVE
Sequence of Leucine-rich repeat serine/threonine-protein kinase 2 (Q5S007 whole entry, the tested form may be a part): as the sequence (Q5S007 whole entry G2019S, the tested form may be a part) above, with S2019G counted along it
Sequence of Leukocyte tyrosine kinase receptor (P29376 whole entry, the tested form may be a part): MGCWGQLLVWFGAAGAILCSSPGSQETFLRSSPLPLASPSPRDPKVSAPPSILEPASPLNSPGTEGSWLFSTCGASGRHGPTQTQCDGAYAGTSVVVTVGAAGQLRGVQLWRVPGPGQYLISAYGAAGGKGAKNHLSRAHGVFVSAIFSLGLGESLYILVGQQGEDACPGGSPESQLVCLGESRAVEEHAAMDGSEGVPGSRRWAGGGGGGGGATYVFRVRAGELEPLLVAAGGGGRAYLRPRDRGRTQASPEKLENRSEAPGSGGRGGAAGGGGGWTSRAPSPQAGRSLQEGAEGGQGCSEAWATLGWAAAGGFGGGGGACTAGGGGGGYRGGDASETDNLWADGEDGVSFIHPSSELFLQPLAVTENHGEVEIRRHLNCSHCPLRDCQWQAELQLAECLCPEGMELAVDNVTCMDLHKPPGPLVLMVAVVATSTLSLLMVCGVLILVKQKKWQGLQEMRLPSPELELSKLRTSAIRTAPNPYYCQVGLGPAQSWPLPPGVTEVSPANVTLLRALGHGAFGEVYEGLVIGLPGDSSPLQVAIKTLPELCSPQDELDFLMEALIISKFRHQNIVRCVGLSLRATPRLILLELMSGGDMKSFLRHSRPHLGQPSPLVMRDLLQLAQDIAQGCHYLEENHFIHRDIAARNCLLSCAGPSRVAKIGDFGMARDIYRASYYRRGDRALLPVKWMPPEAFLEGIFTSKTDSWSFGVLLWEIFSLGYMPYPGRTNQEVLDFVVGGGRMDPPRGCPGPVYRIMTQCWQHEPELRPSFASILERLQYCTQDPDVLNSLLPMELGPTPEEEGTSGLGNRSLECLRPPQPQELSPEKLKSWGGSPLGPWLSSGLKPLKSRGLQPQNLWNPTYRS
Sequence of Mitogen-activated protein kinase 9 (P45984 whole entry, looked up): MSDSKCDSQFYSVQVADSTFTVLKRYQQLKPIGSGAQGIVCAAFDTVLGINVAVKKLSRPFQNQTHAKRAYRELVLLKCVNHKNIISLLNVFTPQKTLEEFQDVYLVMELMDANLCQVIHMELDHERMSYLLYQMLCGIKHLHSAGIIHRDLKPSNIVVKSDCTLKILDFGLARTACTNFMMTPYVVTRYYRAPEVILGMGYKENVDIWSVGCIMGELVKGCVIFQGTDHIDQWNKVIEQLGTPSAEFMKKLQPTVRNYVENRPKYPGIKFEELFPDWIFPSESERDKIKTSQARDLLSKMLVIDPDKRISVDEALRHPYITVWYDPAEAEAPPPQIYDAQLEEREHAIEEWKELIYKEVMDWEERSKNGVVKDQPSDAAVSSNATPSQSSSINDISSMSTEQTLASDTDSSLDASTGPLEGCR
Sequence of Mitogen-activated protein kinase 8 (P45983 whole entry): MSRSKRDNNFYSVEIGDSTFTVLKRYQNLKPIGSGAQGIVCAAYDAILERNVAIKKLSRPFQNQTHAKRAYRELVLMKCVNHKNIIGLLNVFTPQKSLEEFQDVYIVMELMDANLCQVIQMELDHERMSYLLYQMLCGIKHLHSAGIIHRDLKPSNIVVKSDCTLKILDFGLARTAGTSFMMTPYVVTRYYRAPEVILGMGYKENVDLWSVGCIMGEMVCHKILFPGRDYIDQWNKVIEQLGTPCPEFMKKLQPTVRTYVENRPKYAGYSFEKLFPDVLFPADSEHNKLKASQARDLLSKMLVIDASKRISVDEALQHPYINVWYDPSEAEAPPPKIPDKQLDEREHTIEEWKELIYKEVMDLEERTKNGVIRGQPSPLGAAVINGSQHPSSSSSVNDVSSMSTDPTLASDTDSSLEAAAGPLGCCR

As to `C[C@@H](Oc1cc(C(=O)N(C)C)ccc1Nc1nc(O[C@H]2CC[C@@](C)(O)CC2)c2c(Cl)c[nH]c2n1)C(F)(F)F`, the values for the IC50 (with CAL-51 [1]; in series [5]; in [12]) were 10 nM, 0.001 nM and 0.567 nM, respectively. For the same molecule, the inhibition in [2], in [4], in [6] and in [8] was > 80% throughout. In addition, in the series with CAL-51 [3], the Activity came to 159%. Moreover, the Ratio IC50 in the series filed under Homo sapiens is < 100. The TGI entry with CAL-51 [7] is “Dose-dependent effect”. The inhibition (as a rule, the relative decrease from the control value, in per cent) at 1 h, 3 µM on LRRK2 G2019S mutant is > 80%. In addition, the figures for the AUC in series [9] and in series [10] were 26 to 26.3 µM·h and 22.5 µM·h, respectively. In addition, the bioavailability – broadly, the share of a dose that reaches the circulation, judged against a reference dose that is usually intravenous – in series [11] was 60%.
